Screening data: PubChem BioAssay, Johns Hopkins Ion Channel Center
Only some compounds are listed: those with a hit (about 2.3% of all), similar ones and a draw of the others.
TRPC6 activator = mouse TRPC6 channel activators, primary screen, cell-based, HEK293, membrane potential dye; 310,000 compounds, 0.13% hits; B-score at 10 µM; HEK293-TRPC6 membrane potential dye fluorescence; active compounds read high; AID 2550, 2010;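 active = B-score of the integrated fluorescence ratio above library mean plus 3 SD, and starting fluorescence ratio within library mean plus 5 SD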;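 also: higher score means more depolarization so channel activation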
TRPC6 inhibitor = mouse TRPC6 channel inhibitors, primary screen, cell-based, HEK293, membrane potential dye; Short transient receptor potential channel 6 (Mus musculus), Q61143; ACh-evoked depolarization; active compounds read low; B-score at 10 µM; 310,000 compounds, 1.1% hits; AID 2553, 2010;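 active = B-score under library mean minus 3 SD, initial fluorescence not abnormally high, positive integrated signal ratio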;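 also: B-score derived from integrated fluorescence ratio over the kinetic read; more negative B-score means stronger inhibition of depolarization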
TRPC4 agonist = activators of mouse TRPC4 channel, primary screen, Fluo4 calcium, HEK293 TRPC4beta/mu-opioid cells. 310,000 compounds, 0.49% hits. Fluo4 calcium fluorescence; active compounds read high. Short transient receptor potential channel 4 (Mus musculus), Q9QUQ5. AID 2237, 2010. B-score at 10 µM;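 active = B-score above 5 SD of library B-scores, and initial fluorescence ratio not above library mean plus 5 SD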;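 also: positive B-score marks a calcium rise read as TRPC4 activation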
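Assay system: HEK293 cells stably co-expressing mouse TRPC4beta and mu-opioid receptor / Timing: Fluo4 dye loading 45 min at room temperature, 110 s recording / Signal: Fluo4 calcium-sensitive dye fluorescence, kinetic, 1 Hz baseline / Read-out: integrated baseline-normalised fluorescence ratio, converted to per-well B score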
TRPC4 block = inhibitors of mouse TRPC4 channel, primary screen, Fluo4 calcium, HEK293 TRPC4beta/mu-opioid cells. Short transient receptor potential channel 4 (Mus musculus), Q9QUQ5. DAMGO-evoked Fluo4 calcium flux; active compounds read low. B-score at 10 µM. 300,000 compounds, 0.39% hits;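 active = B-score over 3 SD under the library average, no early fluorescence shift, positive overall ratio signal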
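Assay system: Stable TRPC4beta/mu-opioid receptor HEK293 cells | Reagent: DAMGO in two steps, submaximal then maximal | Compound dosing: Single concentration per test compound | Signal: Fluo4 Ca2+ flux fluorescence | Evaluation: Per-well B score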
TRPC4 PAM = positive allosteric modulators of TRPC4, primary screen, cell-based, mouse TRPC4beta, HEK293 mu-opioid, Fluo-4 calcium; Short transient receptor potential channel 4 (Mus musculus), Q9QUQ5; DAMGO EC20, Fluo-4 Ca2+ flux; active compounds read high; B-score at 10 µM; 310,000 compounds, 0.42% hits; AID 2227, 2009;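 active = B-score of calcium response area above 5 SD of library B-scores, with initial fluorescence ratio within 5 SD of library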;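 also: B-score of integrated fluorescence ratio over time as area under calcium response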
TRPC4 spec 2 = second selectivity test of TRPC6 inhibitors: effect on mouse TRPC4; shares compounds with TRPC6 inhibitor; HEK293 TRPC4/MOR, membrane potential dye fluorescence; channel activated by saturating DAMGO dose; inhibition, % at 10 µM; 920 compounds, 42% hits; AID 2776;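 active = compounds whose fluorescence signal differed from control wells by over 3 SD, either direction, in both duplicate plates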
TRPC4 spec = mouse TRPC4 modulation by TRPC6 hits, confirmation, selectivity assay for TRPC6 inhibitor project, cell-based, HEK293 TRPC4/mu-opioid, membrane potential dye; shares compounds with TRPC6 inhibitor; membrane potential fluorescence; activity change, negative = inhibition, % at 10 µM; 920 compounds, 61% hits; AID 2777, 2010;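 active = rise or fall in signal beyond 3 SD of buffer-only wells in both replicate plates, either sign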;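 also: integrated kinetic ratio of fluorescence range over baseline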
HEK293 MPD ctr 2-1 = nonspecific membrane potential effects, parental HEK293, confirmation, counter-screen for TRPC6 inhibitor project, cell-based, second counter screen. shares compounds with TRPC6 inhibitor. parental HEK293 membrane potential dye fluorescence; maximal acetylcholine challenge after compound addition. signal change vs control, % at 10 µM. 920 compounds, 31% hits;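 active = membrane potential signal moving either way by over 3 SD of the maximum-effect control, in both duplicate plates, meaning non-specific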
HEK293 MPD ctr-1 = membrane potential modulation in parental HEK293, confirmation, counter-screen for TRPC6 inhibitor project, cell-based | shares compounds with TRPC6 inhibitor | parental HEK293 membrane potential dye fluorescence | membrane potential signal change, % at 10 µM | 920 compounds, 60% hits;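 active = membrane potential signal shifting up or down by more than 3 SD of buffer-only wells, on both duplicate plates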
HEK293 MPD ctr-2 = parental HEK293 membrane potential modulation, confirmation, counter-screen for TRPC6 modulator project, cell-based; 2,400 compounds, 51% hits; membrane potential dye fluorescence; shares compounds with TRPC6 inhibitor; AID 488924, 2010; membrane potential signal change, % at 10 µM;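 active = membrane potential signal moves up or down beyond 5 SD from buffer-only wells, on both duplicate plates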
HEK293 MPD ctr 2-2 = second counter-screen for TRPC6 modulators: effect in parental HEK293 cells. shares compounds with TRPC6 inhibitor. membrane potential dye fluorescence; after compound, maximal acetylcholine stimulation. inhibition, % at 10 µM. 2,400 compounds, 14% hits. AID 488926;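 active = membrane potential signal drops by more than 5 SD from the mean control signal, in both duplicate plates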;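 also: plate controls were acetylcholine ECmax control wells for no effect and buffer only wells for full effect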
TRPC4/MOR mod = TRPC4 modulation by TRPC6 hit compounds, confirmation, selectivity assay for TRPC6 modulator project, cell-based, HEK293 TRPC4/mu-opioid, membrane potential dye, mouse | shares compounds with TRPC6 inhibitor | membrane potential fluorescence | percent change from control (negative = decrease, positive = increase), % at 10 µM | 2,400 compounds, 69% hits | AID 488927, 2010;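 active = membrane potential signal moved up or down beyond 5 SD of buffer control wells, in both duplicate plates, actives on both sides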;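 also: plate controls were assay buffer wells for no effect and DAMGO maximal-effect wells for full effect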
TRPC4 ctr inh 2 = second check of whether TRPC6 modulators also affect mouse TRPC4; 2,400 compounds, 55% hits; shares compounds with TRPC6 inhibitor; inhibition, % at 10 µM; HEK293 TRPC4/mu-opioid, membrane potential dye fluorescence; stimulated with maximal-effect DAMGO;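 active = drop in membrane potential signal beyond 5 SD of the control wells in both duplicate plates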;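 also: TRPC4 counter screen for TRPC6 hits run under conditions tuned for TRPC6 not TRPC4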
TRPC6 block conf = mouse TRPC6 channel inhibitors, confirmation, HEK293 cells, membrane potential dye, duplicate; shares compounds with TRPC6 inhibitor; ACh-evoked depolarization; inhibition, % at 10 µM; 3,300 compounds, 43% hits; AID 488960, 2010;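 active = fluorescence ratio falls more than 5 SD below the full-stimulation control mean, in both duplicate runs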;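 also: integrated fluorescence ratio of peak minus minimum over baseline after agonist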
TRPC6 act conf = mouse TRPC6 channel activators, confirmation, HEK293 cells, membrane potential dye, duplicate; shares compounds with TRPC6 inhibitor; HEK293-TRPC6 membrane potential dye fluorescence, FDSS; activation, % at 10 µM; 2,800 compounds, 11% hits; AID 488961, 2010;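 active = ratio signal rise beyond 5 SD above unstimulated control wells' mean, seen in both duplicate runs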;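 also: plate controls were buffer EC0 wells for no effect and acetylcholine ECmax response for full effect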
* = called active by the depositor; i = inactive; · = no result shown; + = active, no number.

SMILES	TRPC6 activator	TRPC6 inhibitor	TRPC4 agonist	TRPC4 block	TRPC4 PAM	HEK293 MPD ctr-2	HEK293 MPD ctr 2-2	TRPC4/MOR mod	TRPC4 ctr inh 2	TRPC6 block conf	TRPC6 act conf	others
CCOC(=O)C1=C(C)NC(C)=C(C(=O)OCC)C1c1cccs1	i	i	i	i	i	·	·	·	·	·	·
CN1CCCCc2c1nc1ccccc1c2N (tested in a mixture with another compound)	i	-8.6*	i	-7*	i	·	·	·	·	87%*	i	TRPC4 spec 2=4.5%*;TRPC4 spec=-19%*;HEK293 MPD ctr 2-1=i;HEK293 MPD ctr-1=-252%*
CCN(CC)CC(=O)Nc1ccc(-c2nc3cc(NC(=O)CN(CC)CC)ccc3o2)cc1	i	-8.7*	i	i	i	·	·	·	·	i	·	TRPC4 spec 2=72%*;TRPC4 spec=i;HEK293 MPD ctr 2-1=i;HEK293 MPD ctr-1=i
COC(=O)[C@@]12CCCN1[C@H](c1ccc(-c3ccccc3)cc1)[C@H]1C(=O)N(C)C(=O)[C@H]12	i	i	i	i	i	·	·	·	·	·	·
CCCCCCC(=O)N1CCCC(c2nc(-c3cccc(OC)c3)no2)C1 (stereo unspecified)	i	-5.9*	i	i	i	i	i	10%*	30%*	64%*	·
CCN(CC)C1CCN(C(=O)CCc2nnc(CCCCc3ccccc3)o2)C1 (stereo unspecified)	i	-5.2*	i	i	i	i	i	i	i	i	i
Cc1c(C)[n+](=O)c2c(n1[O-])CCCCC2	i	-7.7*	i	i	i	·	·	·	·	i	i	TRPC4 spec 2=i;TRPC4 spec=i;HEK293 MPD ctr 2-1=i;HEK293 MPD ctr-1=i
Cc1cccc(-c2nc(CN3CCCC(C(=O)NC4CCC(C)CC4)C3)c(C)o2)c1 (stereo unspecified)	i	-6.5*	i	i	i	182%*	i	33%*	46%*	i	·
N/C(=N\OC(=O)C1CCCCC1)c1ccc(Cl)cc1	i	i	i	i	i	·	·	·	·	·	·
O=C(NC1CCCC1)c1noc2c1CCCCC2	i	-8*	i	i	i	·	·	·	·	i	i	TRPC4 spec 2=i;TRPC4 spec=i;HEK293 MPD ctr 2-1=i;HEK293 MPD ctr-1=i
CCOC(=O)CN1N=C(/C=C/c2ccccc2)CCC1=O	i	i	i	i	i	·	·	·	·	·	·
CCC(C)N(C(=O)Cn1cnc2c1c(=O)n(C)c(=O)n2C)C1CCS(=O)(=O)C1 (stereo unspecified)	i	i	i	i	i	·	·	·	·	·	·
CC1(C)CC(N=c2cc(-c3ccccc3)oc3ccc(Cl)cc23)CC(C)(C)N1	i	-9.6*	i	i	i	·	·	·	·	69%*	i	TRPC4 spec 2=42%*;TRPC4 spec=-26%*;HEK293 MPD ctr 2-1=-39%*;HEK293 MPD ctr-1=-328%*
C[N+]1(CCOC(=O)C2(c3ccccc3)CCCC2)CCCCC1	i	-11*	i	i	i	·	·	·	·	78%*	i	TRPC4 spec 2=i;TRPC4 spec=i;HEK293 MPD ctr 2-1=-16%*;HEK293 MPD ctr-1=i
COc1ccc(NC(=O)CC2Nc3cccc4cccc(c34)NC2=O)cc1 (stereo unspecified)	i	i	i	i	i	·	·	·	·	·	·
CC1CCCCN1S(=O)(=O)c1cnc(Cl)c(Br)c1 (stereo unspecified)	18*	i	i	i	i	i	i	i	i	·	164%*
CS(=O)(=O)N(CC(=O)N1CCc2ccccc2C1)Cc1ccccc1	i	-6.5*	i	i	i	i	i	12%*	i	i	·
Cc1ccccc1OCCCCN1CCCCC1	i	i	i	i	i	·	·	·	·	·	·
COc1ccc(C)cc1NCc1ccc([N+](=O)[O-])cc1	i	i	i	i	i	·	·	·	·	·	·
CCOc1ccccc1N(CC(=O)Nc1ccccc1F)S(=O)(=O)c1ccccc1	i	i	i	i	i	·	·	·	·	·	·
Cc1ccc(C(=O)c2ccccc2C(=O)OCC(=O)Nc2cccc([N+](=O)[O-])c2)cc1	i	-6.5*	i	i	i	i	i	i	i	i	i
CN1CCN(S(=O)(=O)c2ccc(NC(=O)c3cccc(F)c3)cc2)CC1	i	i	i	i	i	·	·	·	·	·	·
Cc1cc(F)ccc1S(=O)(=O)N1CCCCC1CCNC(=O)C(=O)NCc1ccccn1 (stereo unspecified)	i	i	i	i	i	·	·	·	·	·	·
Cc1c(CCCN)c2ccccc2n1Cc1ccccc1	i	-7.3*	i	i	i	·	·	·	·	i	i	TRPC4 spec 2=55%*;TRPC4 spec=i;HEK293 MPD ctr 2-1=i;HEK293 MPD ctr-1=-196%*
COc1ccc(Nc2nnc(-c3ccc(C(=O)NCCO)cc3)c3ccccc23)cc1	i	i	i	i	i	·	·	·	·	·	·
